According to ChEMBL document CHEMBL4706643 (J Med Chem, 2021):
Entries after “also recorded” stand apart in the source; their conditions may differ. Activity calls are given as the source filed them. No cut-off for these calls is given here.

Tests used:
[1] = Immunosuppressive activity in C57B/L mouse spleen T cells assessed as inhibition of anti-CD3 induced T cell proliferation incubated for 48 hrs by CFSE staining based flow cytometric analysis; format: tissue-based
In short: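 Spleen T cells from adult C57B/L mouse, CFSE-labelled, cultured in RPMI-1640 on anti-CD3-coated wells with compound or DMSO; stained with PE-anti-CD4 before flow cytometric proliferation analysis. Legend gives 48 h stimulation, methods 72 h; 2 μM compounds.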

HepG2 [2] = test: Cytotoxicity against human HepG2 cells at 100 uM; format: cell-based; details: hepg2, 100 µM
[3] = molecular target: T1, Ileal sodium/bile acid cotransporter (Homo sapiens, UniProt Q12908); test: Inhibition of human ASBT
T1 sequence (Q12908 whole entry): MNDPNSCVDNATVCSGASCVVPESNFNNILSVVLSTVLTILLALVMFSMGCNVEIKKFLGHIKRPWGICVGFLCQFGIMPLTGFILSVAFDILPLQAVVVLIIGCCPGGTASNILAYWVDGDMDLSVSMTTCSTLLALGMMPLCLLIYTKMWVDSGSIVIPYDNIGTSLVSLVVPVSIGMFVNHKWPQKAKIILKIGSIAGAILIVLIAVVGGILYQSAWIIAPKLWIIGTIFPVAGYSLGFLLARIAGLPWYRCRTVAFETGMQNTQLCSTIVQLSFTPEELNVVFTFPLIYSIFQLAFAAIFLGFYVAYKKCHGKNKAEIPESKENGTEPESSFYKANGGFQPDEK

HepG2 [4] = test: Inhibition of monkey NTCP-mediated [3H]-TCA uptake expressed in human HepG2 cells at 2 uM incubated for 2 hrs followed by substrate addition and measured for 10 mins by microbeta liquid scintillation counter analysis; format: cell-based; details: Macaca mulatta
In short: (§1)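 HepG2 cells expressing NTCP (human, mouse, monkey or tree shrew) seeded 4–6 h, PMM 20–24 h; compound 2 h, then Na+ Ringer's buffer with 2 μM 3H-TCA, 37 °C 10 min; PBS washes, lysis in 1% Triton X-100, scintillation counting. Single-concentration lines at 2 μM.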

[5] = molecular target: T2, Hepatic sodium/bile acid cotransporter (Homo sapiens, UniProt Q14973); test: Inhibition of human NTCP-mediated [3H]-TCA uptake expressed in human HepG2 cells at 2 uM incubated for 2 hrs followed by substrate addition and measured for 10 mins by microbeta liquid scintillation counter analysis; format: cell-based; details: hepg2, 2.167 h, time 130 min; in short: as §1
T2 sequence (Q14973 whole entry): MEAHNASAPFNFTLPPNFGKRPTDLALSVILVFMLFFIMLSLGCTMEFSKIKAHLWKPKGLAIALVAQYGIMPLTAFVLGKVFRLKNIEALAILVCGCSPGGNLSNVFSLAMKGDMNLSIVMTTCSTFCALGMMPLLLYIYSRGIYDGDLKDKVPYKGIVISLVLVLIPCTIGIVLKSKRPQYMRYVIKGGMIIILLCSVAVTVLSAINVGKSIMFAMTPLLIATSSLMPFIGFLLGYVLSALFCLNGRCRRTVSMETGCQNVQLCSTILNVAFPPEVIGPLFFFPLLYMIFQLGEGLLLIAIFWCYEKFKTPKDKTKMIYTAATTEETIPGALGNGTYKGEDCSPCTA

[6] = molecular target: T2, Hepatic sodium/bile acid cotransporter; test: Inhibition of human NTCP expressed in human HepG2 cells assessed as decrease in NTCP surface expression at 2 uM incubated for 2 hrs by DAPI staining based analysis; format: cell-based; details: hepg2, 2 h, 2 h
In short: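 HepG2-NTCP cells treated 2 h with DMSO, compound or TLCA at 2 μM, then immunostained for NTCP to assess cell-surface distribution.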

With `CC[C@@H]1NC(=O)[C@H]([C@@H]2O[C@@H](Sc3cccc(OCc4ccccc4)c3)C[C@H]2C)N(C)C(=O)[C@H](C(C)C)N(C)C(=O)[C@H](CC(C)C)N(C)C(=O)[C@H](CC(C)C)N(C)C(=O)[C@@H](C)NC(=O)[C@H](C)NC(=O)[C@H](CC(C)C)N(C)C(=O)[C@H](C(C)C)NC(=O)[C@H](CC(C)C)N(C)C(=O)CN(C)C1=O` the Activity [1] was “Non-Toxic”, the Activity (HepG2 [2]) was “Non-Toxic” and the “inhibition (INH)” value [3] was “Not Active”. For the same molecule, the inhibition (HepG2 [4]) was “Active”, the “inhibition (INH)” value [5] was “Active” and the “inhibition (INH)” value [6] was “Active; also recorded: Not Active”.
